# pIC50: −log10 of the molar value. Active and inactive are the calls of the source. The calls are words filed in the database; no cut-off is given here.
# Assays:
# [1] = Drug level in Sprague-Dawley rat blood at 3 mg/kg, po after 8 hrs by HPLC analysis; format: ADME, organism-based; design: dose 3 mg/kg, route oral; conditions: whole blood, read-out: Drug uptake
# Summary of the method: (§1)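 Total compound concentration was measured in brain and blood at 2, 4 and 8 h after a single oral 3 mg/kg dose. Brain/blood ratio was also derived. Values are mean ± SD of three rats.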
# [2] = Drug level in Sprague-Dawley rat brain at 3 mg/kg, po after 4 hrs by HPLC analysis; format: ADME, organism-based; design: dose 3 mg/kg, route oral; conditions: read-out: Drug uptake; summary of the method: as §1
# [3] = biological target: T1, 5-hydroxytryptamine receptor 3A (Cavia porcellus) (UniProt O70212); assay: Inhibition of 5HT3 receptor-mediated contraction of guinea pig ileum at 1 umol/L after 20 mins relative to control; format: tissue-based
# T1 sequence (whole entry): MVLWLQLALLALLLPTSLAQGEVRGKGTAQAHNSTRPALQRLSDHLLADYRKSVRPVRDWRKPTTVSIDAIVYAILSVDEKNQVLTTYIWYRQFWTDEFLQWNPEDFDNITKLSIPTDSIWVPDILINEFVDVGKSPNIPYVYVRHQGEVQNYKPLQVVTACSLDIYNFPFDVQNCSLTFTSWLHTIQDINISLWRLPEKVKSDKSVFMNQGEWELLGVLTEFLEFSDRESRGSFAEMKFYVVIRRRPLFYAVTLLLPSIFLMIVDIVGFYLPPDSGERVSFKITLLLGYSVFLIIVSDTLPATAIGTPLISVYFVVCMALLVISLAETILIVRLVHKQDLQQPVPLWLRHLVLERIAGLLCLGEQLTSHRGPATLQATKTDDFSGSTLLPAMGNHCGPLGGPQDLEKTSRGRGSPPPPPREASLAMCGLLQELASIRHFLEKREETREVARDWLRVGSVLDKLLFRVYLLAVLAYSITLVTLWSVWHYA
# Summary of the method: (§2)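 Ileum strips in Tyrode solution at 37 °C, gassed 5% CO2/95% O2, isotonic contractions under 1 g load. After at least 3 stable contractions to 10 μM 2-methyl-5-HT, tissue exposed to compound or DMSO vehicle for 20 min, then 10 μM 2-methyl-5-HT re-added; contraction expressed as % inhibition of control.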
# D(2) dopamine receptor [4] = biological target: T2, D(2) dopamine receptor (Homo sapiens, UniProt P14416); assay: Inhibition of human dopamine D2 receptor
# T2 sequence (P14416 whole entry): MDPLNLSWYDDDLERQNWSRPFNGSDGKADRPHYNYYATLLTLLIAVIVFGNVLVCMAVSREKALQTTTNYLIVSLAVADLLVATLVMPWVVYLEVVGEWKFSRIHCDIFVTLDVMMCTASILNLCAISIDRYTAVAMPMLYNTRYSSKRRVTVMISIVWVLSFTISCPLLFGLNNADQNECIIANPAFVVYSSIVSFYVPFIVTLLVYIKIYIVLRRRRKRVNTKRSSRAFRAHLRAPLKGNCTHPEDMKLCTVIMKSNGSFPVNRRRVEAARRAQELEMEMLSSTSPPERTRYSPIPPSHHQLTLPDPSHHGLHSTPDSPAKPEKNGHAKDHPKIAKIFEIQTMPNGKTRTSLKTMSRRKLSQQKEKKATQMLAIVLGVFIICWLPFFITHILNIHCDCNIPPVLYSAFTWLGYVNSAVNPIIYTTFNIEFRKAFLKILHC
# [5] = Drug level in Sprague-Dawley rat blood at 3 mg/kg, po after 4 hrs by HPLC analysis; format: ADME, organism-based; design: dose 3 mg/kg, route oral; conditions: whole blood, read-out: Drug uptake; summary of the method: as §1
# Rattus norvegicus [6] = assay: Induction of 5HT1A receptor-mediated behavioral activity in rat assessed as appearance of flat body posture at 10 mg/kg, iv after 30 mins; format: functional, organism-based; design: dose 10 mg/kg
# Summary of the method: (§3)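 Rats were conditioned to test procedures over 2 weeks and acclimated to the test cage for 1 h. Vehicle was saline containing diluted HCl. Lower lip retraction and flat body posture were scored on a 0–3 scale at 5, 10, 20 and 30 min after dosing.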
# [7] = biological target: Adrenergic receptor alpha-1 (Rattus norvegicus, UniProt P15823+P23944+P43140); assay: Inhibition of rat alpha1 adrenergic receptor
# [8] = biological target: 5-hydroxytryptamine receptor 6 (Homo sapiens, UniProt P50406); assay: Displacement of [3H]LSD from human recombinant 5HT6 receptor
# 5-hydroxytryptamine receptor 6, sequence (P50406 whole entry): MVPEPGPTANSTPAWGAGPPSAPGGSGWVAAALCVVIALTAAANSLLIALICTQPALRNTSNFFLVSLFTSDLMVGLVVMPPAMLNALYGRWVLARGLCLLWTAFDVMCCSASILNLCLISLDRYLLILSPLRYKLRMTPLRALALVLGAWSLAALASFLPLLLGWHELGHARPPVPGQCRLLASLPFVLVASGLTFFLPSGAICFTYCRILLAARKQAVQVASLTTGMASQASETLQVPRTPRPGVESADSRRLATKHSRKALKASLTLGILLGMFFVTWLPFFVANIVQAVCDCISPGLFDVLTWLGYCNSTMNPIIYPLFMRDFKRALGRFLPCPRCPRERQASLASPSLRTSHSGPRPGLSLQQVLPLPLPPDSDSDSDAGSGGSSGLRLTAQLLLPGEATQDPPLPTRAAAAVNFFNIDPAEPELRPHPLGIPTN
# Rattus norvegicus [9] = assay: […] activity in rat assessed as inhibition of 5HT-induced bradycardia at 10 ug/kg, iv by von Benzold-Jarisch reflex assay; format: functional
# [10] = biological target: Sodium-dependent dopamine transporter (Homo sapiens, UniProt Q01959); assay: Displacement of [3H]BTCP from human recombinant DAT
# Sodium-dependent dopamine transporter, sequence (Q01959 whole entry): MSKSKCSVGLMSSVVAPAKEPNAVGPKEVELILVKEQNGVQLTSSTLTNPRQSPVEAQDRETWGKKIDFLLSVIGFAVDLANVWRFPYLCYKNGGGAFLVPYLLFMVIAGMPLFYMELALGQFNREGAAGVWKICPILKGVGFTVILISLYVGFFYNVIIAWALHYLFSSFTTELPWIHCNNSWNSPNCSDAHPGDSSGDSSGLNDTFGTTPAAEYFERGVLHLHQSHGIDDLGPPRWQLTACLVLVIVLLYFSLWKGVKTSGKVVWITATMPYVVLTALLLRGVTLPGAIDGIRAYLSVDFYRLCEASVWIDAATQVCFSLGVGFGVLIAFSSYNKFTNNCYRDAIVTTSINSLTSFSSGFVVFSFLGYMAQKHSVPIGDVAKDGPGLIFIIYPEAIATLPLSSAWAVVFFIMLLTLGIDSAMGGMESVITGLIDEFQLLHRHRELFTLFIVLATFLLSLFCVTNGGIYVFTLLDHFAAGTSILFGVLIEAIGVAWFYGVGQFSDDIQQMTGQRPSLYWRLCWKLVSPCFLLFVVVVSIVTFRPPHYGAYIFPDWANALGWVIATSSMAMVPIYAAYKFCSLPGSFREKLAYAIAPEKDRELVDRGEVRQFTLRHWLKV
# [11] = biological target: 5-hydroxytryptamine receptor 2A (Rattus norvegicus, UniProt P14842); assay: Inhibition of rat 5HT2 receptor
# 5-hydroxytryptamine receptor 2A, sequence (P14842 whole entry): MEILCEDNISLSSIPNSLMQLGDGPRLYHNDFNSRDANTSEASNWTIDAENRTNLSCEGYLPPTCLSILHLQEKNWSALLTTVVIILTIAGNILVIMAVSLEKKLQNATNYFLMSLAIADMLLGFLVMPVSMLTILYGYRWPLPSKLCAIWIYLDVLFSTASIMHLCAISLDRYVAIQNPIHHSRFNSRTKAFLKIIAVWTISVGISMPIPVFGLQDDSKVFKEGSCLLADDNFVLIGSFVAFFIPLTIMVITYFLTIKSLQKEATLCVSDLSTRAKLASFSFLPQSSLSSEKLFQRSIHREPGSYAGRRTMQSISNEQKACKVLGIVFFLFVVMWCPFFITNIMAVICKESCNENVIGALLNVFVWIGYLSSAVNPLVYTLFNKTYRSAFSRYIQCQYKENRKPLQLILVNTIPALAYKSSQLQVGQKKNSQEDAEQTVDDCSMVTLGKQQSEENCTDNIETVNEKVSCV
# Adenosine receptor A3 = Adenosine receptor A3 (Homo sapiens, UniProt P0DMS8); assay: Displacement of [125I]AB-MECA from human recombinant adenosine A3 receptor
# Adenosine receptor A3, sequence (P0DMS8 whole entry): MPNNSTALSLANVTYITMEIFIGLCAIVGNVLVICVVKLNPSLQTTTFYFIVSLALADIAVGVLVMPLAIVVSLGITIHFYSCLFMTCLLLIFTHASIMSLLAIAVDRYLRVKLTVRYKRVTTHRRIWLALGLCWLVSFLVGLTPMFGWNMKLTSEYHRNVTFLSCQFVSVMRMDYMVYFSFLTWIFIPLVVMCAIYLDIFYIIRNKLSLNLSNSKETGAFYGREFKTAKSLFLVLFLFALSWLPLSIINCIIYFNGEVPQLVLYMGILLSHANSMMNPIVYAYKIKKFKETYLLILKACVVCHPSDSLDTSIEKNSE
# Rattus norvegicus [12] = assay: Induction of 5HT1A receptor-mediated lower lip retraction behavior in rat at 10 mg/kg, iv after 30 mins; format: functional, organism-based; design: dose 10 mg/kg; summary of the method: as §3
# Rattus norvegicus [13] = assay: Reduction in wrap restraint stress-induced defecation in WAY-100635-treated rat diarrhea-predominant irritable bowel syndrome model at 0.3 to 3 mg/kg, ip administered 20 mins following addition of 5HT1A receptor antagonist WAY-100635; format: functional, organism-based
# Summary of the method: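 Rats received saline (with diluted HCl) or WAY-100635 sc; 20 min later compound or vehicle ip. Five minutes after, lightly anesthetized rats were wrapped for 1 h and feces counted. n = 8 per group, mean (SD); Wilcoxon and nonparametric Dunnett's tests.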
# [14] = Displacement of [3H]DADLE from human recombinant delta2 opioid receptor
# [15] = biological target: Kappa-type opioid receptor (Cavia porcellus, UniProt P41144); assay: Displacement of [3H]U69593 from guinea pig cerebellum kappa opioid receptor; format: tissue-based
# Kappa-type opioid receptor, sequence (P41144 whole entry): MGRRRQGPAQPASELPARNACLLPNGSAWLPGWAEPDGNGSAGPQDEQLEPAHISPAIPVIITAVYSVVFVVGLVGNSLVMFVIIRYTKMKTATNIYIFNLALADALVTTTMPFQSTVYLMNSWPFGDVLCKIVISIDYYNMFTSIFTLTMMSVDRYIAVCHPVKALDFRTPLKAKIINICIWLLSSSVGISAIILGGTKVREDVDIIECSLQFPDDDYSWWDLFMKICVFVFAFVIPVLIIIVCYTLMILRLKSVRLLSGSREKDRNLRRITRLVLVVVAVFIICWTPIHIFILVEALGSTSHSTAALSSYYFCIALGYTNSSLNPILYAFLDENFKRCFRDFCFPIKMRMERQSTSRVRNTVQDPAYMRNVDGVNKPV
# D(2) dopamine receptor [16] = biological target: T2, D(2) dopamine receptor; assay: Displacement of [3H]spiperone from human recombinant dopamine D2 receptor
# [17] = biological target: Neuropeptide Y receptor type 1 (Homo sapiens, UniProt P25929); assay: Displacement of [125I]peptide YY from NPY1 receptor in human SK-N-MC cells; format: cell-based
# Neuropeptide Y receptor type 1, sequence (P25929 whole entry): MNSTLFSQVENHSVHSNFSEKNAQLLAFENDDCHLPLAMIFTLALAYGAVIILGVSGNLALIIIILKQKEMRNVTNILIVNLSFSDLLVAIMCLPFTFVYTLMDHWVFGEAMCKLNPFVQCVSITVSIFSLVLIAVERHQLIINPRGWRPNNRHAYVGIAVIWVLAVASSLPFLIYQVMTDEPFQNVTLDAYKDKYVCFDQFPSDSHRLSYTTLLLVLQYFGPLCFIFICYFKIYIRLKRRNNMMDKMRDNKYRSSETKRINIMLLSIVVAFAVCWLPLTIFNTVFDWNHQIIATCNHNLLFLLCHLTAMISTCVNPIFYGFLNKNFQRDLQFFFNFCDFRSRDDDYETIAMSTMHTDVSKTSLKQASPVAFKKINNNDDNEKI
# [18] = Ratio of drug level in brain to blood in Sprague-Dawley rat at 3 mg/kg, po after 4 hrs; format: ADME, organism-based; design: dose 3 mg/kg, route oral
# Summary of the method: (§4)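 Rats dosed 3 mg/kg orally; total compound levels measured in brain and blood at 2, 4 and 8 h, brain/blood ratio derived. Mean ± SD of three rats.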
# [19] = biological target: T1, 5-hydroxytryptamine receptor 3A (Cavia porcellus); assay: Inhibition of 5HT3 receptor-mediated contraction of guinea pig ileum at 0.1 umol/L after 20 mins relative to control; format: tissue-based; summary of the method: as §2
# Mu-type opioid receptor = Mu-type opioid receptor (Homo sapiens, UniProt P35372); assay: Displacement of [3H]DAMGO from human recombinant mu opioid receptor
# Mu-type opioid receptor, sequence (P35372 whole entry): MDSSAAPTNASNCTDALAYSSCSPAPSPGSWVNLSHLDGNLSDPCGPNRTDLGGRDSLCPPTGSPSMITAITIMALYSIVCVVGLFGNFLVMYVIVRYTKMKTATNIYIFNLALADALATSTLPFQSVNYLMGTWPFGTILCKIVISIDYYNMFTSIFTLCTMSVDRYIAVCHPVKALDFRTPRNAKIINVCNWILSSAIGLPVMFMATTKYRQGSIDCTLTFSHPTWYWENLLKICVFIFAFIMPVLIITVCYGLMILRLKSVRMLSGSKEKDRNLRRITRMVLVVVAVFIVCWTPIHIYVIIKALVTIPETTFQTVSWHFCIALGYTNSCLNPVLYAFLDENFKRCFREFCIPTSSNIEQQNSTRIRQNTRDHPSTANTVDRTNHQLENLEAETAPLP
# [20] = biological target: Muscarinic acetylcholine receptor M1 (Homo sapiens, UniProt P11229); assay: Displacement of [3H]pirenzepine from human recombinant muscarinic M1 receptor
# Muscarinic acetylcholine receptor M1, sequence (P11229 whole entry): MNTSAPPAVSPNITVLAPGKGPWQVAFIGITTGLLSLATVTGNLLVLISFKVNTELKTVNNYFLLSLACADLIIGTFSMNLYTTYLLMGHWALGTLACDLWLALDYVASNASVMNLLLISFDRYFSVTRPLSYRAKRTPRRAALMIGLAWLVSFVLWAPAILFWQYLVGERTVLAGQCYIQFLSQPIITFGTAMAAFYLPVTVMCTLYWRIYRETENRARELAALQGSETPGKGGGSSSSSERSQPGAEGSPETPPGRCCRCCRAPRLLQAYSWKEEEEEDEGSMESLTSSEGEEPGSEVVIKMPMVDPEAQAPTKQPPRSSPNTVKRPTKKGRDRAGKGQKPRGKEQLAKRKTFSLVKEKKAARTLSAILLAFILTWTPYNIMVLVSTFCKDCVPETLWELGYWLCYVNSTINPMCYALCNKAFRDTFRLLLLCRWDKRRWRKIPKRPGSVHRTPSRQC
# [21] = biological target: T3, 5-hydroxytryptamine receptor 1A (Homo sapiens, UniProt P08908); assay: Displacement of 8-hydroxy-[3H]DPAT from human recombinant 5HT1A receptor
# T3 sequence (P08908 whole entry): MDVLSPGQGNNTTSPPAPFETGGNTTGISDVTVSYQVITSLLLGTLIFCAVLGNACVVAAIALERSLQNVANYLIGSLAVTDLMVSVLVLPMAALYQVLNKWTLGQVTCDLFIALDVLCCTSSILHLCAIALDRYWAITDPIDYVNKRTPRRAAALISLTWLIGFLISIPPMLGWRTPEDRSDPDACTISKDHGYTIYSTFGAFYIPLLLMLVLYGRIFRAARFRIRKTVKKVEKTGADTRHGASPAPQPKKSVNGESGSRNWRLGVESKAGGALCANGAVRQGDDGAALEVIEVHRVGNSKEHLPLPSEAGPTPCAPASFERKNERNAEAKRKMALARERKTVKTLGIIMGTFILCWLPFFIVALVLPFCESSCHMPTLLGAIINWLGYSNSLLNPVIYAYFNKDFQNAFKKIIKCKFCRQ
# [22] = Drug level in Sprague-Dawley rat brain at 3 mg/kg, po after 8 hrs by HPLC analysis; format: ADME, organism-based; design: dose 3 mg/kg, route oral; conditions: read-out: Drug uptake; summary of the method: as §1
# [23] = Ratio of drug level in brain to blood in Sprague-Dawley rat at 3 mg/kg, po after 8 hrs; format: ADME, organism-based; design: dose 3 mg/kg, route oral; summary of the method: as §4
smiles,measurement,setting,value
Nn1c(CCCCN2CCN(c3ccc4ccccc4n3)CC2)nc2c(c1=O)CCCC2,concentration at 8 h,[1],9.97 nM
same,concentration at 4 h,[2],70.2 nM
same,inhibition,[3],96.8%
same,pIC50,D(2) dopamine receptor [4],< 7.00
same,concentration at 4 h,[5],16.8 nM
same,Activity,Rattus norvegicus [6],Active
same,IC50,[7],> 0.1 µM
same,pIC50,[8],< 6.00
same,inhibition in vivo at 0.01 mg/kg,Rattus norvegicus [9],≤ 64%
same,pIC50,[10],< 6.00
same,pIC50,[11],7.00
same,pIC50,Adenosine receptor A3,< 6.00
same,Activity,Rattus norvegicus [12],Active
same,inhibition,Rattus norvegicus [13],inactive
same,pIC50,[14],< 6.00
same,pIC50,[15],< 6.00
same,pIC50,D(2) dopamine receptor [16],< 6.00
same,pIC50,[17],< 6.00
same,Kp at 4 h,[18],4.4
same,inhibition,[19],70.4%
same,pIC50,Mu-type opioid receptor,< 6.00
same,pIC50,[20],< 6.00
same,pIC50,[21],< 8.87
same,concentration at 8 h,[22],56.4 nM
same,Kp at 8 h,[23],6.54
